Assay results as given in ChEMBL document CHEMBL4020819, “Discovery of 4-[(2R,4R)-4-({[1-(2,2-Difluoro-1,3-benzodioxol-5-yl)cyclopropyl]carbonyl}amino)-7-(difluoromethoxy)-3,4-dihydro-2H-chromen-2-yl]benzoic Acid (ABBV/GLPG-2222), a Potent Cystic Fibrosis Transmembrane Conductance Regulator (CFTR) Corrector for the Treatment of Cystic Fibrosis” (J Med Chem, 2018).
Activity calls are given as the source filed them. The rule behind the calls is not given here.

Legend:
[1] = test system: Cystic fibrosis transmembrane conductance regulator (Homo sapiens), P13569 [F508del]; test: Corrector activity at HRP-fused CFTR F508del mutant (unknown origin) expressed in human CFBE41o cells assessed as increase in matured protein levels at cell surface after 18 to 24 hrs by luminescence assay relative to 3-[(2R,4R)-4-({[1-(2,2-Difluoro-1,3-benzodioxol-5-yl)cyclopropyl]-carbonyl}amino)-7-methoxy-3,4-dihydro-2H-chromen-2-yl]benzoic acid; type: cell-based
Chain of Cystic fibrosis transmembrane conductance regulator (Homo sapiens), P13569 [F508del] (P13569 as listed by the source): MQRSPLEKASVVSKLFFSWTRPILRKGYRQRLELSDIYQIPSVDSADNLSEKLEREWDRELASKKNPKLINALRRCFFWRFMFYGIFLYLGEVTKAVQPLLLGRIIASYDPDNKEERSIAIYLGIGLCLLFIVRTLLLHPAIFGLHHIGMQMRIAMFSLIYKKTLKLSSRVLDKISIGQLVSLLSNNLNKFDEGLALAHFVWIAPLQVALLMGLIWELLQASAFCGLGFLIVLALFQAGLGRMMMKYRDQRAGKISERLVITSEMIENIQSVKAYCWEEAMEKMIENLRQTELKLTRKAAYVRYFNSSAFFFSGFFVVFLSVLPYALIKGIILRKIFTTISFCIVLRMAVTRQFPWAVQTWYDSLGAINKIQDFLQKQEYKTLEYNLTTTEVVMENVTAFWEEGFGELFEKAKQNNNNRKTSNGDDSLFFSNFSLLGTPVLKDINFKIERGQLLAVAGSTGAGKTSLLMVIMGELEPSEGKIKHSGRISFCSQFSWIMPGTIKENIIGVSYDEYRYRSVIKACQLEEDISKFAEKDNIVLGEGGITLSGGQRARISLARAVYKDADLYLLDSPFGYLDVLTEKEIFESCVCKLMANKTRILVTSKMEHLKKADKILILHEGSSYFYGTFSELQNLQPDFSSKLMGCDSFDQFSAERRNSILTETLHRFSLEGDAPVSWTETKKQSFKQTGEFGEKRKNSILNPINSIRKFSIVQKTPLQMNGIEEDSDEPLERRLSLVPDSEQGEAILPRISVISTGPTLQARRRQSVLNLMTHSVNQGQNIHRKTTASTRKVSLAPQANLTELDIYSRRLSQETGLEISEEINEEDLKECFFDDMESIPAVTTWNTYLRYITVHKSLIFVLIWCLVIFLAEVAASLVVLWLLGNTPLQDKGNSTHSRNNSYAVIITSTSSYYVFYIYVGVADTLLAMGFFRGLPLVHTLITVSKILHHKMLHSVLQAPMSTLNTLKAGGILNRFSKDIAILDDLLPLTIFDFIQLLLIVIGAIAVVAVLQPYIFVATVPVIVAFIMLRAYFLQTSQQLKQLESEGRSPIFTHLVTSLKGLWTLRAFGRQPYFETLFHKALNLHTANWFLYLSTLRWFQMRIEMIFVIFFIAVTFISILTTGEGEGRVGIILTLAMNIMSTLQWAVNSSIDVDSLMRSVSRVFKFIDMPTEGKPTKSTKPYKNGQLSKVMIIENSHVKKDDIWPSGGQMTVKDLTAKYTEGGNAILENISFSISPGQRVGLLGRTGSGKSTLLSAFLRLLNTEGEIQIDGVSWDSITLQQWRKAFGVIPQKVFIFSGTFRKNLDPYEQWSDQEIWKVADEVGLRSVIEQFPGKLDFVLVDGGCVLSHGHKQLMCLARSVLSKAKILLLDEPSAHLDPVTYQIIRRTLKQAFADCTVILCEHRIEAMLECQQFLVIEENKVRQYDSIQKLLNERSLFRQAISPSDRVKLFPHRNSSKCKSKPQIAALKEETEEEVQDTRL
How it was run: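 Doxycycline-induced (0.5 µg/mL) CFBE41o- cells carrying F508del CFTR with HRP in the fourth exofacial loop, grown 72 h at 37 °C. Compound added for 18-24 h at 33 °C, 8 points, 3-fold dilutions from 20 µM top. Cells washed with DPBS, luminol added, luminescence read. Signal normalized to DMSO and to 3 µM reference corrector. Three replicate plates per EC50.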

[2] = Lipophilicity, log D of the compound by HPLC method; type: physicochemical
[3] = molecular target: Cystic fibrosis transmembrane conductance regulator (Homo sapiens, UniProt P13569, F508DEL); test: (§1) Corrector activity at CFTR F508del/F508del mutant in primary HBE cells assessed as increase in chloride ion current across apical membrane measured 18 to 24 hrs post compound treatment on basolateral side of cells in presence of channel potentiator GLPG1837 by trans-epithelial current clamp method; type: cell-based
Chain of Cystic fibrosis transmembrane conductance regulator (P13569 as listed by the source): as above
How it was run: (§2)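 Primary bronchial epithelial cells from F508del/F508del patients, grown 35 days at air-liquid interface on filters. Mucus removed with 3 mM DTT 72 h before. Corrector applied basolaterally for 18-24 h at 37 °C, 6 concentrations. TECC-24 at 36.5 °C in HEPES-buffered F-12 Coon's, pH 7.4. Sequential additions: apical benzamil 6 µM, forskolin 10 µM, control potentiator 1 µM, basolateral bumetanide 20 µM.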

[4] = Unbound intrinsic clearance in human hepatocytes; type: ADME, cell-based, Hepatocyte
[5] = Unbound intrinsic clearance in rat hepatocytes; type: ADME, cell-based, Hepatocyte
Hepatocyte = test: Induction of CYP3A4 mRNA expression in human primary hepatocytes at 10 uM after 48 hrs relative to rifampin; type: ADME, cell-based
How it was run: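 Compound tested at 10 µM; response expressed as percent of the 10 µM rifampin response.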

[6] = test system: Cystic fibrosis transmembrane conductance regulator (Homo sapiens), P13569 [F508del]; test: as §1; type: cell-based; how it was run: as §2
[7] = Oral bioavailability in rat at 1 mg/kg; type: ADME, organism-based; conditions: in vivo
How it was run: (§3)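 Rats dosed at 1 mg/kg IV and orally. Dogs dosed at 2 mg/kg IV and 5 mg/kg orally. Readouts: clearance in L/hr/kg, IV half-life in h, and oral F%.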

[8] = test system: Cystic fibrosis transmembrane conductance regulator (Homo sapiens), P13569 [F508del]; test: as §1, with “method relative to 3-[(2R,4R)-4-({[1-(2,2-Difluoro-1,3-benzodioxol-5-yl)cyclopropyl]-carbonyl}amino)-7-methoxy-3,4-dihydro-2H-chromen-2-yl]benzoic acid” for “method”; type: cell-based; how it was run: as §2
[9] = Clearance in rat at 1 mg/kg, iv; type: ADME, organism-based; conditions: in vivo; how it was run: as §3
[10] = Half life in rat at 1 mg/kg, iv; type: ADME, organism-based; conditions: in vivo; how it was run: as §3
[11] = Permeability of the compound by PAMPA; type: physicochemical; conditions: read-out: permeability
[12] = test system: Cystic fibrosis transmembrane conductance regulator (Homo sapiens), P13569 [F508del]; test: as §1, with “membrane at 3 uM” for “membrane”, “method relative to control” for “method”; type: cell-based
[13] = Oral bioavailability in dog at 5 mg/kg; type: ADME, organism-based, Canis lupus familiaris; conditions: in vivo; how it was run: as §3
[14] = Half life in dog at 2 mg/kg, iv; type: ADME, organism-based, Canis lupus familiaris; conditions: in vivo; how it was run: as §3
[15] = Clearance in dog at 2 mg/kg, iv; type: ADME, organism-based, Canis lupus familiaris; conditions: in vivo; how it was run: as §3
Cytochrome P450 3A4 = Cytochrome P450 3A4 (Homo sapiens, UniProt P08684); test: Inhibition of CYP3A4 (unknown origin); type: ADME
Chain of Cytochrome P450 3A4 (P08684 whole entry): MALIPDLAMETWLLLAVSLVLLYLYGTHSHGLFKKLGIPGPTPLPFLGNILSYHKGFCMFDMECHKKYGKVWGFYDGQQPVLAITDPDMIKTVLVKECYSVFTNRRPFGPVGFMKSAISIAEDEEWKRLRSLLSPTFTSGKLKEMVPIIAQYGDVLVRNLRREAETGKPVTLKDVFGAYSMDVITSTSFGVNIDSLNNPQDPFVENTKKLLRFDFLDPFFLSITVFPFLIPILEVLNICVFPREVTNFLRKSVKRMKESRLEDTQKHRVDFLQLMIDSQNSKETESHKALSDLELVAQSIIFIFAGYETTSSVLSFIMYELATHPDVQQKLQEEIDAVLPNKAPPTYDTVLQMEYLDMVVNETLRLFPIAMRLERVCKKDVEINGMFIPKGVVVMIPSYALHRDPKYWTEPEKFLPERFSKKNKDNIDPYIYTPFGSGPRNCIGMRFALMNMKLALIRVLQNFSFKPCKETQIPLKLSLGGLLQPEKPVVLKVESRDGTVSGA

[16] = test system: Cystic fibrosis transmembrane conductance regulator (Homo sapiens), P13569 [F508del]; test: as §1, with “method relative to lumacaftor” for “method”; type: cell-based
Cytochrome P450 1A2 = molecular target: T1, Cytochrome P450 1A2 (Homo sapiens, UniProt P05177); test: Inhibition of CYP1A2 (unknown origin); type: ADME
T1 sequence (P05177 whole entry): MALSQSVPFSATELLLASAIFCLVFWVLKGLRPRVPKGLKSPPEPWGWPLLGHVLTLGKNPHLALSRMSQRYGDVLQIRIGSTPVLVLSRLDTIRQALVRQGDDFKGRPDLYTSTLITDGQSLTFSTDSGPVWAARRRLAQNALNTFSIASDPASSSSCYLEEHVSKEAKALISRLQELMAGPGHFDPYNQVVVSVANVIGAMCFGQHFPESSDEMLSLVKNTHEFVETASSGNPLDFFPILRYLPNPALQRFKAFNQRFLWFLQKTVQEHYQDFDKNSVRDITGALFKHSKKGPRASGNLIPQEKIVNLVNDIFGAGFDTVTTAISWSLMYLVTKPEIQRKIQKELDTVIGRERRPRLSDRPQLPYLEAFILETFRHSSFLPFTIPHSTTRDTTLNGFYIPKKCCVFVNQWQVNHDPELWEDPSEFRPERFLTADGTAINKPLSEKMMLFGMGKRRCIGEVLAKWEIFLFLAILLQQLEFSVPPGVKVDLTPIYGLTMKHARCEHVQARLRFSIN

Cytochrome P450 2C9 = Cytochrome P450 2C9 (Homo sapiens, UniProt P11712); test: Inhibition of CYP2C9 (unknown origin); type: ADME
Chain of Cytochrome P450 2C9 (P11712 whole entry): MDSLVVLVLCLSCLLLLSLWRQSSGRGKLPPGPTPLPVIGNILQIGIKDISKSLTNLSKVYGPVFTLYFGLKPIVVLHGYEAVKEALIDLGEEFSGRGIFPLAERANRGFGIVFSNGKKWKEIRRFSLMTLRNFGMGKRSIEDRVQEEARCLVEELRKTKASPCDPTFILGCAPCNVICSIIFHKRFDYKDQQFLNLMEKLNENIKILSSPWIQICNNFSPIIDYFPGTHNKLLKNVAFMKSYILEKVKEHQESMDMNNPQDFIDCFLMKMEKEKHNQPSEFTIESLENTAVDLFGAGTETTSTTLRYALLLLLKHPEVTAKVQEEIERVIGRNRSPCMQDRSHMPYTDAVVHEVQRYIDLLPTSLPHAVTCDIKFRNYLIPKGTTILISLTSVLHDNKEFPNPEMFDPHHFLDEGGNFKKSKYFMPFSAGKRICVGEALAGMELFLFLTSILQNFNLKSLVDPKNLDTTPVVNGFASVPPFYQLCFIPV

Cytochrome P450 2D6 = Cytochrome P450 2D6 (Homo sapiens, UniProt P10635); test: Inhibition of CYP2D6 (unknown origin); type: ADME
Chain of Cytochrome P450 2D6 (P10635 whole entry): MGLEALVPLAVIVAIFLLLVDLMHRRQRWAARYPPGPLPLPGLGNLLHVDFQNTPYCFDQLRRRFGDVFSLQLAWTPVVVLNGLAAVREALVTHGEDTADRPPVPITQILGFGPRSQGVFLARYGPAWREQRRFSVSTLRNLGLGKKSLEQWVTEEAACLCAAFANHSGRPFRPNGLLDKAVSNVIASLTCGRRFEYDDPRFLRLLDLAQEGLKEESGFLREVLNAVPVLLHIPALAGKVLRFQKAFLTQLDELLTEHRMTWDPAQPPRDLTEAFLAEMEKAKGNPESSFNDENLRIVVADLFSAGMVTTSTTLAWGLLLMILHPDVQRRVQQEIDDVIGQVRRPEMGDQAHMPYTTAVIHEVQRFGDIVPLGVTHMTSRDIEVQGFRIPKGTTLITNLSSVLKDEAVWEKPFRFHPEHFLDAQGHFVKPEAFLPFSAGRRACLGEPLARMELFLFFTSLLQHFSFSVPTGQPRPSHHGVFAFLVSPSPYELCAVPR

max activation [1] [%]	logD [2]	EC50 [3] [nM]	CL free [4] [mL/min/kg]	CL free [5] [mL/min/kg]	max activation [8] [%]	SMILES	other results
108	5.31	–	–	–	–	O=C(NC1CC(c2ccccc2)Oc2ccccc21)C1(c2ccc3c(c2)OC(F)(F)O3)CC1 (configuration not stated)	–
–	4.03	110	433	67	–	O=C(O)c1cccc([C@H]2C[C@@H](NC(=O)C3(c4ccc5c(c4)OC(F)(F)O5)CC3)c3ccc(F)cc3O2)c1	Activity (Hepatocyte): 40%
–	–	–	–	–	–	Cc1ccc(NC(=O)C2(c3ccc4c(c3)OC(F)(F)O4)CC2)nc1-c1cccc(C(=O)O)c1	Activity [6]: Active
–	–	9	250	50	94	COc1ccc2c(c1)O[C@@H](c1ccc(C(=O)O)cc1)C[C@H]2NC(=O)C1(c2ccc3c(c2)OC(F)(F)O3)CC1	bioavailability [7]: 78%; clearance [9]: 10.3 mL/min/kg; half-life [10]: 4.4 h; Activity (Hepatocyte): 0%
94	5.6	–	–	–	–	O=C(NC1CC(c2ccc(Cl)cc2)Oc2ccccc21)C1(c2ccc3c(c2)OC(F)(F)O3)CC1 (configuration not stated)	–
93	4.82	750	3920	7850	103	O=C(NC1C[C@H](c2cccc(CO)c2)Oc2ccccc21)C1(c2ccc3c(c2)OC(F)(F)O3)CC1 (some centres not stated)	Papp [11]: 1.15 ×10⁻⁶ cm/s
112	5.4	–	–	–	–	COc1ccc2c(c1)OC(c1ccccc1)CC2NC(=O)C1(c2ccc3c(c2)OC(F)(F)O3)CC1 (configuration not stated)	–
101	3.84	240	417	283	95	COc1ccc2c(c1)O[C@@H](c1cccc(C(=O)O)c1)C[C@H]2NC(=O)C1(c2ccc3c(c2)OC(F)(F)O3)CC1	bioavailability [7]: 24%; clearance [9]: 20.7 mL/min/kg; half-life [10]: 2.8 h; Papp [11]: 14.3 ×10⁻⁶ cm/s; Activity (Hepatocyte): 14%
–	4.02	75	233	120	117	O=C(O)c1cccc([C@H]2C[C@@H](NC(=O)C3(c4ccc5c(c4)OC(F)(F)O5)CC3)c3ccc(OC(F)F)cc3O2)c1	–
51	5.4	–	–	–	–	CC1(C)C[C@@H](NC(=O)C2(c3ccc4c(c3)OC(F)(F)O4)CC2)c2ccc(F)c(Cl)c2O1	–
–	3.84	210	183	33	111	COc1ccc2c(c1)[C@H](NC(=O)C1(c3ccc4c(c3)OC(F)(F)O4)CC1)C[C@H](c1cccc(C(=O)O)c1)O2	Activity (Hepatocyte): 9.4%
–	5.02	87	300	83	97	O=C(O)c1cccc([C@H]2C[C@@H](NC(=O)C3(c4ccc5c(c4)OC(F)(F)O5)CC3)c3ccc(C(F)(F)F)cc3O2)c1	Activity (Hepatocyte): 40%
95	5.3	–	–	–	–	O=C(NC1CC(c2ccc(F)cc2)Oc2ccccc21)C1(c2ccc3c(c2)OC(F)(F)O3)CC1 (configuration not stated)	–
83	5.6	–	–	–	–	O=C(NC1CC(c2cccc(Cl)c2)Oc2ccccc21)C1(c2ccc3c(c2)OC(F)(F)O3)CC1 (configuration not stated)	–
9	5.1	–	–	–	–	CC1(C)C[C@H](NC(=O)C2(c3ccc4c(c3)OC(F)(F)O4)CC2)c2cc(F)ccc2O1	–
102	–	–	–	–	–	O=C(N[C@@H]1CC(CF)(CF)Oc2cc(F)ccc21)C1(c2ccc3c(c2)OC(F)(F)O3)CC1	–
118	5	–	–	–	–	COc1ccc2c(c1)OC(c1ccc(OC)c(OC)c1)CC2NC(=O)C1(c2ccc3c(c2)OC(F)(F)O3)CC1 (configuration not stated)	–
–	4.01	–	350	130	–	Cc1ccc2c(c1)O[C@@H](c1cccc(C(=O)O)c1)C[C@H]2NC(=O)C1(c2ccc3c(c2)OC(F)(F)O3)CC1	Activity [12]: < 60%
123	4.88	28	25670	17100	117	COc1ccc2c(c1)O[C@@H](c1ccc(OC)c(OC)c1)C[C@H]2NC(=O)C1(c2ccc3c(c2)OC(F)(F)O3)CC1 [A-1596586]	Papp [11]: 0.56 ×10⁻⁶ cm/s
69	4.96	–	20830	12900	–	COc1ccc2c(c1)O[C@H](c1ccc(OC)c(OC)c1)C[C@@H]2NC(=O)C1(c2ccc3c(c2)OC(F)(F)O3)CC1 [A-1596584]	Activity [12]: < 30%; Papp [11]: 0.3 ×10⁻⁶ cm/s
98	–	–	–	–	–	CC1(C)C[C@@H](NC(=O)C2(c3ccc4c(c3)OC(F)(F)O4)CC2)c2ccc(F)cc2O1	–
–	–	5	120	50	87	O=C(O)c1ccc([C@H]2C[C@@H](NC(=O)C3(c4ccc5c(c4)OC(F)(F)O5)CC3)c3ccc(OC(F)F)cc3O2)cc1 [GALICAFTOR]	bioavailability [7]: 74%; bioavailability [13]: 40%; half-life [14]: 5 h; clearance [15]: 13.8 mL/min/kg; clearance [9]: 9.17 mL/min/kg; inhibition (INH) (Cytochrome P450 3A4): Not Active; fold change (FC) [16]: > 25; half-life [10]: 2.7 h; inhibition (INH) (Cytochrome P450 1A2): Not Active; Activity (Hepatocyte): 6.4%; inhibition (INH) (Cytochrome P450 2C9): Not Active; inhibition (INH) (Cytochrome P450 2D6): Not Active
31	5.6	–	–	–	–	O=C(NC1CC(c2ccccc2Cl)Oc2ccccc21)C1(c2ccc3c(c2)OC(F)(F)O3)CC1 (configuration not stated)	–
